Series [1] is described as follows: physchem. The settings on record: apparent pKa of L-GSH.
Series [2] in a line: Practical properties of thiol-reactive probes. The class given is physicochemical. The settings on record: data not shown.
The conditions of series [3]: reaction of ABD with L-GSH; for Ea/R: Arrhenius fit.
Series [4] can be described thus: fQCR: ABD labeling of a single buried cysteine over a temperature gradient. The class given is physicochemical. Put shortly: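 Purified single-buried-cysteine variant at 5-10 μM in 25 mM potassium phosphate, 100 mM KCl, pH 7, with TCEP. Final ABD at least 10-fold over protein. Parallel reactions run across a gradient thermocycler and quenched after fixed Δt by rapid cooling or acid. Fluorescence relative to RFUmax (400-2000 μM ABD) gives fractional labeling. Probe-concentration slices test EX2. ΔCp fixed at 3.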

Series [5] can be described thus: Thermal unfolding monitored by circular dichroism at 222 nm. The conditions noted are these: pH 7, CD signal at 222 nm, fit of Eq. 1. The class given is physicochemical. Put shortly: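 His-tagged variants, Ni-affinity purified and buffer-exchanged. Protein at 3 μM in 25 mM potassium phosphate, 100 mM KCl, pH 7. CD signal at 222 nm recorded as a function of temperature. Apparent Tm obtained by fitting Eq. 1.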
In general terms: Circular dichroism is widely used to follow secondary structure.

A short description of series [6]: fQCR ligand binding: RBP.A188C in absence and presence of D-ribose. The settings on record: for Δ^apoGU: absence of ligand; for Tm / ΔHm: free energy profile; for Kd: ligand ribose, from ΔΔGU (Eq. 17). Put shortly:
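RBP.A188C at 5 μM with 400 μM ABD and 50 μM TCEP (final) in 25 mM potassium phosphate, 100 mM KCl, pH 7, without or with 20 μM ligand. Samples incubated 10 min across a gradient thermocycler, then fluorescence read at 30°C (ex 405, em 465 nm). Fractional labeling converted to free-energy profiles. KD derived versus temperature and free ligand concentration via Eq. 17.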

Setting [7] is: absence of ribose (Fig. 6B inset).
Where [8] appears, read: presence of 20 μM ribose (Fig. 6B inset).
The mark [9] stands for this setting: Δt 300 s, [ABD] 500 μM, PHERAstar FS microplate reader (Fig. 7).

“And” between values parts separate entries of the source, which are not always exact repeats. Equal entries are not always repeated. Where two headings read alike, the source gives them in different places. Marks after values point to notes of the source that are not given here.

For orientation: pKa means the negative logarithm of the acid dissociation constant. Broadly, the Kd is the equilibrium constant for the complex coming apart.

For `N[C@@H](CCC(=O)N[C@@H](CS)C(=O)NCC(=O)O)C(=O)O` [L-GSH, reduced glutathione], the pKa in series [1] amounted to 8.03 ± 0.01.
Consider `CCN(CC)c1ccc2c(C)c(-c3ccc(N4C(=O)C=CC4=O)cc3)c(=O)oc2c1` [CPM, N-[4-(7-diethylamino-4-methyl-3-coumarinyl)phenyl]maleimide], for which, in series [2], the solubility entry is on record as “limited” and the spontaneous hydrolysis entry is reported as “high rate of spontaneous hydrolysis that is strongly temperature dependent”.
For the molecule `NS(=O)(=O)c1ccc(F)c2nonc12` [ABD, 4-(aminosulfonyl)-7-fluoro-2,1,3-benzoxadiazole], in series [3] (over pH 6-8.5), the “lnA, average value and standard error” value is given as 27.3 ± 0.3. For the same molecule, the Ea/R in series [3] (pH 6 (by order of symbols)) is -9300 ± 200 K; in series [3] (pH 7 (by order of symbols)), -8300 ± 200 K; in series [3] (pH 8 (by order of symbols)), -7800 ± 200 K; in series [3] (pH 8.5 (by order of symbols)) it was -7400 ± 200 K.

B1: RBP.L61C: E. coli ribose-binding protein variant engineered to contain a single, buried cysteine (L61C), C-terminal … tag (protein, UniProt P02925 26-296, looked up, variant L61C)
Ribose import binding protein …: KDTIALVVSTLNNPFFVSLKDGAQKEADKLGYNLVVLDSQNNPAKELANVQDLTVRGTKICLINPTDSDAVGNAVKMANQANIPVITLDRQATKGEVVSHIASDNVLGGKIAGDYIAKKAGEGAKVIELQGIAGTSAARERGEGFQQAVAAHKFNVLASQPADFDRIKGLNVMQNLLTAHPDVQAVFAQNDEMALGALRALQTAGKSDVMVVGFDGTPDGEKAVNDGKLAATIAQLPDQIGAKGVETADKVLKGEKVQAKYPVDLKLVVKQ
modifications: C-terminal … tag
Consider B1, for which the Tm in series [4] (summary line, quantified graphically) is 53 ± 1 ^c °C; in series [4] (Δt 300 s, [ABD] 400 μM, quantified graphically (non-EX2)), 53 ± 1 ^c °C; in series [4] (Δt 300 s, [ABD] 600 μM, quantified graphically (non-EX2)) it was 53 ± 1 ^c °C; in series [4] (Δt 300 s, [ABD] 800 μM, quantified graphically (non-EX2)) it was 53 ± 1 ^c °C; in series [4] (Δt 300 s, [ABD] 1200 μM, quantified graphically (non-EX2)), 53 ± 1 ^c °C. In addition, the “~kclose at Tm” value in series [4] (Δt 300 s, [ABD] 100 μM) is < 2 × 10^-2 ^e s^-1; in series [4] (Δt 300 s, [ABD] 200 μM), < 2 × 10^-2 ^e s^-1; in series [4] (Δt 300 s, [ABD] 400 μM), < 2 × 10^-2 ^e s^-1; in series [4] (Δt 300 s, [ABD] 600 μM), < 2 × 10^-2 ^e s^-1; in series [4] (Δt 300 s, [ABD] 800 μM) it was < 2 × 10^-2 ^e s^-1; in series [4] (Δt 300 s, [ABD] 1200 μM), < 2 × 10^-2 ^e s^-1. The “apparent Tm” value in series [5] is 53 ± 1 °C.

B2: RBP.A188C: E. coli ribose-binding protein variant engineered to contain a single, buried cysteine (A188C), C-terminal … tag (protein, UniProt P02925 26-296, looked up, variant A188C)
Ribose import binding protein …: KDTIALVVSTLNNPFFVSLKDGAQKEADKLGYNLVVLDSQNNPAKELANVQDLTVRGTKILLINPTDSDAVGNAVKMANQANIPVITLDRQATKGEVVSHIASDNVLGGKIAGDYIAKKAGEGAKVIELQGIAGTSAARERGEGFQQAVAAHKFNVLASQPADFDRIKGLNVMQNLLTAHPDVQAVFCQNDEMALGALRALQTAGKSDVMVVGFDGTPDGEKAVNDGKLAATIAQLPDQIGAKGVETADKVLKGEKVQAKYPVDLKLVVKQ
modifications: C-terminal … tag
As for B2, the “Δ^apoGU” value was determined as 3.7 kcal/mol in series [6] (46 °C); 3.0 kcal/mol in series [6] (48 °C); 2.3 kcal/mol in series [6] (50 °C); 1.6 kcal/mol in series [6] (52 °C); 0.9 kcal/mol in series [6] (54 °C); 0.1 kcal/mol in series [6] (56 °C). The Tm was 57 ± 1 °C in series [6] (setting [7]); 59 ± 1 °C in series [6] (setting [8]); 56 ± 1 °C in series [4] (Δt 300 s, [ABD] 200 μM); 56 ± 1 ^f °C in series [4] (setting [9]); 56 ± 1 °C in series [4] (Δt 600 s, [ABD] 200 μM); 56 ± 1 °C in series [4] (Δt 600 s, [ABD] 400 μM). The Tm in series [4] (Δt 600 s, [ABD] 1200 μM) was 58 ± 1 °C; in series [4] (Δt 600 s, [ABD] 1600 μM), 58 ± 1 °C. Besides, the ΔHm in series [6] (setting [7]) was 138 ± 1 kcal/mol; in series [6] (setting [8]), 160 ± 8 kcal/mol; in series [4] (setting [9]), 123 ± 16 ^f kcal/mol and 112 ± 5 ^f kcal/mol; in series [4] (Δt 300 s, [ABD] 800 μM, ΔCp fixed at 3), 121 ± 4 kcal/mol; in series [4] (Δt 300 s, [ABD] 1600 μM, ΔCp fixed at 3) it was 117 ± 8 kcal/mol; in series [4] (Δt 600 s, [ABD] 800 μM, ΔCp fixed at 3), 128 ± 3 kcal/mol. Besides, the ΔHm stood at 125 ± 5 kcal/mol in series [4] (Δt 600 s, [ABD] 1200 μM, ΔCp fixed at 3) and 121 ± 4 kcal/mol in series [4] (Δt 600 s, [ABD] 1600 μM, ΔCp fixed at 3). In addition, the Kd worked out at 1200 nM in series [6] (46 °C); 1400 nM in series [6] (48 °C); 1700 nM in series [6] (50 °C); 2000 nM in series [6] (52 °C); 2300 nM in series [6] (54 °C); 2700 nM in series [6] (56 °C). Further, the Ea/R in series [4] (average value) was -8140 ^a K; in series [4] (Δt 300 s, [ABD] 200 μM, pH 7), -8163 ± 6 K; in series [4] (Δt 300 s, [ABD] 400 μM, pH 7), -8110 ± 14 K. For the same molecule, the “~kclose at Tm” value in series [4] (Δt 300 s, [ABD] 1600 μM) was around 0.04 s⁻¹; in series [4] (Δt 600 s, [ABD] 1200 μM), around 0.04 s⁻¹; in series [4] (Δt 600 s, [ABD] 1600 μM) it was around 0.04 s⁻¹. In addition, the “apparent Tm” value in series [5] turned out to be 56 ± 1 °C.

(Values after PMC3139720 (Proteins, 2011).)
